Source: ChEMBL document CHEMBL4406821, “Novel dual inhibitors targeting CDK4 and VEGFR2 synergistically suppressed cancer progression and angiogenesis” (Eur J Med Chem, 2019)
Calls of active or inactive are those of the source. The calls are words filed in the database; no cut-off is given here.

How the values were obtained:
[1] = Toxicity in NOD/SCID BALB/c mouse xenografted with human SiHa cells assessed as toxic effects in kidney at 40 mg/kg, po administered for 48 hrs by hematoxylin and eosin staining method; format: organism-based; conditions: in vivo
[2] = Toxicity in NOD/SCID BALB/c mouse xenografted with human SiHa cells assessed as toxic effects in brain at 40 mg/kg, po administered for 48 hrs by hematoxylin and eosin staining method; format: organism-based; conditions: in vivo
[3] = Tmax in Sprague-Dawley rat at 10 mg/kg, po by HPLC-MS analysis; format: ADME, organism-based; conditions: in vivo
[4] = target: T1, Vascular endothelial growth factor receptor 2 (Homo sapiens, UniProt P35968); assay: Inhibition of recombinant human VEGFR2 (790 to end residues) using myelin ba as substrate incubated for 40 mins by [gamma-33P]-ATP based radiometric assay
T1 sequence (P35968 whole entry): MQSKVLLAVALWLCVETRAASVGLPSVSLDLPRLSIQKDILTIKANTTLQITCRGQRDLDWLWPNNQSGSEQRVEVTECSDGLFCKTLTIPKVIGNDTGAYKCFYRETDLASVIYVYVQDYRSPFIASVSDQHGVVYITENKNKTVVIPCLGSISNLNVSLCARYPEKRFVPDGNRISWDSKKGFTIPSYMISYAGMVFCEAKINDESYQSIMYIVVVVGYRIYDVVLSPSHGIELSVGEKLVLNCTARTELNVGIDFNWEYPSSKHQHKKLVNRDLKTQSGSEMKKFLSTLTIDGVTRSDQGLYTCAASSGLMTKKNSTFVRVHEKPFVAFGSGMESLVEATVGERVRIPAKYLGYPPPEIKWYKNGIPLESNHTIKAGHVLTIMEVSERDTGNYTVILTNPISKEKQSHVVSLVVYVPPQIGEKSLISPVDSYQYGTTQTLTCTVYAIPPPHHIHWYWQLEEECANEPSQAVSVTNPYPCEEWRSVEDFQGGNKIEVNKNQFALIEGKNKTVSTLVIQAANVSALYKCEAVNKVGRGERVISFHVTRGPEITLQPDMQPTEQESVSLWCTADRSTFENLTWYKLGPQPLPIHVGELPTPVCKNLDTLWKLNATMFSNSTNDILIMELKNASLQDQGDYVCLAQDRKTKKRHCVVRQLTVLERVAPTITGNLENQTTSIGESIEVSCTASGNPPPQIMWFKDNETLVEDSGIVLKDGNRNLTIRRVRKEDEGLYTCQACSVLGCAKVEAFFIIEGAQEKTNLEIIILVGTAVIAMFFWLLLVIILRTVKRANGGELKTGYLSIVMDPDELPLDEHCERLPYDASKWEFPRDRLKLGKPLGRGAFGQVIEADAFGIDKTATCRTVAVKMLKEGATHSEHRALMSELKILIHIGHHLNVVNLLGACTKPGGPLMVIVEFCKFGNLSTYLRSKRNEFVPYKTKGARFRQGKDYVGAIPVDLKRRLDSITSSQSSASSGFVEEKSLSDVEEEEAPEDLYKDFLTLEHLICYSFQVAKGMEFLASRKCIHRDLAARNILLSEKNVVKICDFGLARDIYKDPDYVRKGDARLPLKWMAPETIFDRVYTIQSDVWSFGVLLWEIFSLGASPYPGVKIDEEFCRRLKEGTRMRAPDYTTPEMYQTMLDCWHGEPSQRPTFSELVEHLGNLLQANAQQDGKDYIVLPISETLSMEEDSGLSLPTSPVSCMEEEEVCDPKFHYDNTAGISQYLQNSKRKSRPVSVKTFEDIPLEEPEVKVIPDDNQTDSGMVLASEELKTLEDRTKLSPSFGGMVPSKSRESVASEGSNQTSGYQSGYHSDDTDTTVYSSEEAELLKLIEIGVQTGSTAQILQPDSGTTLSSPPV

[5] = target: Aurora kinase B (Homo sapiens) (UniProt Q96GD4); assay: Inhibition of recombinant full length human Aurora-B at 1 uM using AKRRRLSSLRA as substrate incubated for 40 mins in presence of [gamma-33P]-ATP by scintillation counting method relative to control
Chain of Aurora kinase B (Homo sapiens) (Q96GD4 whole entry): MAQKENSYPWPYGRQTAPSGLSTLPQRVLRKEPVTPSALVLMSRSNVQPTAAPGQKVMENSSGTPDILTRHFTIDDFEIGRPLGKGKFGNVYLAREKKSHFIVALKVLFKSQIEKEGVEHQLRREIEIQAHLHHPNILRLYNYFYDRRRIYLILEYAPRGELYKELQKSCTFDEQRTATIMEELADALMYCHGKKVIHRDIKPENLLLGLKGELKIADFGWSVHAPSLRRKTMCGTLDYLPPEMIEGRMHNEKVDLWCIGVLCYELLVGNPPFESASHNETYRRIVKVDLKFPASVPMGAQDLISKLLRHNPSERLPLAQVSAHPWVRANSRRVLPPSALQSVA
Method in brief: (§1)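 Kinase panel profiling at 1 μM performed by Eurofins KinaseProfiler; percent inhibition reported as mean of two independent experiments.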

[6] = target: Serine/threonine-protein kinase Chk2 (Homo sapiens) (UniProt O96017); assay: Inhibition of recombinant human CHK2 (5 to end residues) at 1 uM using KKKVSRSGLYRSP as substrate incubated for 40 mins in presence of [gamma-33P]-ATP by scintillation counting method relative to control; method in brief: as §1
Chain of Serine/threonine-protein kinase Chk2 (Homo sapiens) (O96017 whole entry, the tested form may be a part, canonical isoform): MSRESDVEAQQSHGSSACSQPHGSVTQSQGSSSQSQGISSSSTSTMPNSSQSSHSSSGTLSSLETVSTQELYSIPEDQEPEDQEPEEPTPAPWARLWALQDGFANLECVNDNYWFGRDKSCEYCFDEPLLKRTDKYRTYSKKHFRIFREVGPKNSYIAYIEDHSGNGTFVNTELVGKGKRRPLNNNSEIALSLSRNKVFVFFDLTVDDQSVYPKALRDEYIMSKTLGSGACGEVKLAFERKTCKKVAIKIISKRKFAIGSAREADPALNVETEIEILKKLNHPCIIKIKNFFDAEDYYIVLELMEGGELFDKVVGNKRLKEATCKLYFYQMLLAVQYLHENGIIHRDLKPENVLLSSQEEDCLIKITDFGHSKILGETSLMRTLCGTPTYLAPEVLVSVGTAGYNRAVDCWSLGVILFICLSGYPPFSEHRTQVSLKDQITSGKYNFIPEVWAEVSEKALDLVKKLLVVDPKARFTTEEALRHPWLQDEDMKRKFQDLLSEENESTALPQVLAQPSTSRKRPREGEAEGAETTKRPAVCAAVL

[7] = target: Casein kinase I isoform gamma-1 (Homo sapiens) (UniProt Q9HCP0); assay: Inhibition of recombinant human CK1gamma1 (25 to 355 residues) at 1 uM using KRRRALS(p)VAS as substrate incubated for 40 mins in presence of [gamma-33P]-ATP by scintillation counting method relative to control; method in brief: as §1
Chain of Casein kinase I isoform gamma-1 (Homo sapiens) (Q9HCP0 whole entry, looked up, the tested form may be a part, canonical isoform): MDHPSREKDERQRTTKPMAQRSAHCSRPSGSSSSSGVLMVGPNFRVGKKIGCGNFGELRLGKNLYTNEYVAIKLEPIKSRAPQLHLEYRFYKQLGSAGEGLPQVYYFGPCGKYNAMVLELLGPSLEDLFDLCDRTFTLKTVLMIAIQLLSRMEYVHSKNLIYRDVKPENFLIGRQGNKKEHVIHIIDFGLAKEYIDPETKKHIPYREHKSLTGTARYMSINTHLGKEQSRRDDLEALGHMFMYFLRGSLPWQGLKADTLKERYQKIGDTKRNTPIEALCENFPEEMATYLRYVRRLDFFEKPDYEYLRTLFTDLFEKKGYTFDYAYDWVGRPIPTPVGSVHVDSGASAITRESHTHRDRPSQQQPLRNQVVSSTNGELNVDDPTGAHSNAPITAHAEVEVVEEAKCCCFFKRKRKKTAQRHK

[8] = target: Myotonin-protein kinase (Homo sapiens) (UniProt Q09013); assay: Inhibition of recombinant human DMPK (1 to 549 residues) at 1 uM using KKSRGDYMTMQIG as substrate incubated for 40 mins in presence of [gamma-33P]-ATP by scintillation counting method relative to control; method in brief: as §1
[9] = tested on: Epidermal growth factor receptor (Homo sapiens), P00533 [L861Q]; assay: Inhibition of recombinant human EGFR L861Q mutant (696 to end residues) at 1 uM using poly(Glu, Tyr) 4:1 as substrate incubated for 40 mins in presence of [gamma-33P]-ATP by scintillation counting method relative to control
Chain of Epidermal growth factor receptor (Homo sapiens), P00533 [L861Q] (P00533 whole entry L861Q, the tested form may be a part): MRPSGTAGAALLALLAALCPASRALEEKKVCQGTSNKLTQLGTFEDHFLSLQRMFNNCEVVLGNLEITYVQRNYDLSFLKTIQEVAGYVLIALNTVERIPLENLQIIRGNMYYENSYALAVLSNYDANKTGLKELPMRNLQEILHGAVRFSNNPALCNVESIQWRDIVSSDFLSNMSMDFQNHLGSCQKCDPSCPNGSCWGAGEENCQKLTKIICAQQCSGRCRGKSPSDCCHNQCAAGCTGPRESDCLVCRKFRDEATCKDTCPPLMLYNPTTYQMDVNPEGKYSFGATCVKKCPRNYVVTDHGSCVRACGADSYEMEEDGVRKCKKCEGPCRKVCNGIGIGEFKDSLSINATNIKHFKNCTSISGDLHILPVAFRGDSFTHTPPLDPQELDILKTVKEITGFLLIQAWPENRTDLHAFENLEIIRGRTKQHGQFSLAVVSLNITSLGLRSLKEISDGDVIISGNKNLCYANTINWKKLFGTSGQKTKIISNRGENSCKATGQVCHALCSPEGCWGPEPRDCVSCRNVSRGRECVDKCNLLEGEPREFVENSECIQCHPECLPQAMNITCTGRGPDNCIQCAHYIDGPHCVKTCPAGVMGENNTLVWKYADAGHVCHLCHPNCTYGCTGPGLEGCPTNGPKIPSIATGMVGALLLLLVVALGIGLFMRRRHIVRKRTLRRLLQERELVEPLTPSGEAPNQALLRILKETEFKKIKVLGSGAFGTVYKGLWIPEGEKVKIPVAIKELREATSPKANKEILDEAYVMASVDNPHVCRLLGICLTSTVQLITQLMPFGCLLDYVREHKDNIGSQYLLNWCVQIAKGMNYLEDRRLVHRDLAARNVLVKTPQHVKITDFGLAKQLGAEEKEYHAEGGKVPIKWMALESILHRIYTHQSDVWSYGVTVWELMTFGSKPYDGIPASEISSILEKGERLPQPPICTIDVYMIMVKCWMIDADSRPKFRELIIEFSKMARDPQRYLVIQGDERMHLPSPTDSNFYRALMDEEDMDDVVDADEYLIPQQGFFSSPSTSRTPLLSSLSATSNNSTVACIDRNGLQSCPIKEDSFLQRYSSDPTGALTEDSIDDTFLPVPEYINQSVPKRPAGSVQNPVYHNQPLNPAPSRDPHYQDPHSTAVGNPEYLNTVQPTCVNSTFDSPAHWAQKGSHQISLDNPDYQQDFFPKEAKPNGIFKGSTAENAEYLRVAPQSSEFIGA

[10] = target: Ephrin type-A receptor 8 (Homo sapiens) (UniProt P29322); assay: Inhibition of recombinant human EPhA8 (615 to 911 residues) at 1 uM using KTFCGTPEYLAPEVRREPRILSEEEQEMFRDFDYIADWC as substrate incubated for 40 mins in presence of [gamma-33P]-ATP by scintillation counting method relative to control
[11] = target: SRSF protein kinase 3 (Homo sapiens) (UniProt Q9UPE1); assay: Inhibition of recombinant human full length MSSK1 at 1 uM using ERMRPRKRQGSVRRRV as substrate incubated for 40 mins in presence of [gamma-33P]-ATP by scintillation counting method relative to control
[12] = target: Serine/threonine-protein kinase Nek6 (Homo sapiens) (UniProt Q9HC98); assay: Inhibition of recombinant human NEK6 (2 to end residues) at 1 uM using FLAKSFGSPNRAYKK as substrate incubated for 40 mins in presence of [gamma-33P]-ATP by scintillation counting method relative to control
Chain of Serine/threonine-protein kinase Nek6 (Homo sapiens) (Q9HC98 whole entry): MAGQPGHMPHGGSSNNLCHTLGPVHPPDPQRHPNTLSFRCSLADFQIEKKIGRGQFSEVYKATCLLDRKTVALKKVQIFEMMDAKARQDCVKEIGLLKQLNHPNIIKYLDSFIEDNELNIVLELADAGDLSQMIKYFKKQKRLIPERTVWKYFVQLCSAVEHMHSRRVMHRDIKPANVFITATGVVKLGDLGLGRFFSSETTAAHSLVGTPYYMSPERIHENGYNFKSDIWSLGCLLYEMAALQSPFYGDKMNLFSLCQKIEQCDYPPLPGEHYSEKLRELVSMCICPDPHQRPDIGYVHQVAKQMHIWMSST

[13] = target: NUAK family SNF1-like kinase 2 (Homo sapiens) (UniProt Q9H093); assay: Inhibition of recombinant human full length NUAK2 at 1 uM using KKKVSRSGLYRSPSMPENLNRPR as substrate incubated for 40 mins in presence of [gamma-33P]-ATP by scintillation counting method relative to control
[14] = target: cGMP-dependent protein kinase 1 (Homo sapiens) (UniProt Q13976); assay: Inhibition of recombinant human full length PKG1beta at 1 uM using RRRLSFAEPG as substrate incubated for 40 mins in presence of [gamma-33P]-ATP by scintillation counting method relative to control
Chain of cGMP-dependent protein kinase 1 (Homo sapiens) (Q13976 whole entry, the tested form may be a part): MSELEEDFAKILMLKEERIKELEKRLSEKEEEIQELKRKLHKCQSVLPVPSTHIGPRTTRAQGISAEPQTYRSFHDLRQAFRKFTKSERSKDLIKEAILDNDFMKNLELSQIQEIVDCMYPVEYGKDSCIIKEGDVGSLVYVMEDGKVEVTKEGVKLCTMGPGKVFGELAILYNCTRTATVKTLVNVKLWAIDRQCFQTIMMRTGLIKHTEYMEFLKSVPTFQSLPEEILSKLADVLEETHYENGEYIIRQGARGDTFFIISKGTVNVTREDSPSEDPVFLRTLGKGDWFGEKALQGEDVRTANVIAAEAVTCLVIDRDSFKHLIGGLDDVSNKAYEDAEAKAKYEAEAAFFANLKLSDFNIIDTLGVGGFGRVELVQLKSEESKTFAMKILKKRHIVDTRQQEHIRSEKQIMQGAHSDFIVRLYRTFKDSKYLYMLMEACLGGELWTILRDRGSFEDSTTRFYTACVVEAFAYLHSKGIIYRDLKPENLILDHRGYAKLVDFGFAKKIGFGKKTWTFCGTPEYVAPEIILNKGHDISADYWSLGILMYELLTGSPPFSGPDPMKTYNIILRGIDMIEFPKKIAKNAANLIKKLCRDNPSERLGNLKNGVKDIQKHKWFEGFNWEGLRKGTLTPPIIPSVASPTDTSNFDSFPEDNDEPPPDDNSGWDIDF

[15] = target: Receptor-interacting serine/threonine-protein kinase 2 (Homo sapiens) (UniProt O43353); assay: Inhibition of recombinant human RIPK2 (1 to 299 residues) at 1 uM using myelin basic protein as substrate incubated for 40 mins in presence of [gamma-33P]-ATP by scintillation counting method relative to control
[16] = target: Serine/threonine-protein kinase 32B (Homo sapiens) (UniProt Q9NY57); assay: Inhibition of recombinant human full length STK32B at 1 uM using casein as substrate incubated for 40 mins in presence of [gamma-33P]-ATP by scintillation counting method relative to control
[17] = target: Serine/threonine-protein kinase TBK1 (Homo sapiens) (UniProt Q9UHD2); assay: Inhibition of recombinant human full length TBK1 at 1 uM using KRRRALS(p)VASLPGL as substrate incubated for 40 mins in presence of [gamma-33P]-ATP by scintillation counting method relative to control
[18] = tested on: Angiopoietin-1 receptor (Homo sapiens), Q02763 [R849W]; assay: Inhibition of recombinant human TIE2 R849W mutant (771 to end residues) at 1 uM using EFPIYDFLPAKKK as substrate incubated for 40 mins in presence of [gamma-33P]-ATP by scintillation counting method relative to control
[19] = target: Tyrosine-protein kinase Yes (Homo sapiens) (UniProt P07947); assay: Inhibition of recombinant human full length YES at 1 uM using poly(Glu, Tyr) 4:1 as substrate incubated for 40 mins in presence of [gamma-33P]-ATP by scintillation counting method relative to control
[20] = tested on: PI3-kinase p110-alpha/p85-alpha (Homo sapiens), P27986+P42336 [E542K]; assay: Inhibition of recombinant human full length PI3K p110alpha/p85alpha E542K mutant at 1 uM using phosphatidylinositol 4,5-bisphosphate as substrate incubated for 40 mins in presence of [gamma-33P]-ATP by scintillation counting method relative to control; format: protein-complex assay
SiHa = assay: Antiangiogenic activity against human SiHa cells xenografted in NOD/SCID BALB/c mouse assessed as reduction in CD31 expression at 40 mg/kg, po measured after 21 days by hematoxylin and eosin staining based immunohistochemistry; format: functional, organism-based
Method in brief: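 Female NOD/SCID Balb/c mice, 6–8 weeks old, received 2×10^6 SiHa cells subcutaneously in the right flank. Once tumors reached 100 mm³, mice were randomized, 5 per group, and gavaged once daily for 21 days. Formalin-fixed, paraffin-embedded tumor sections were stained with Ki67 or CD31 antibody (1:100, 4 °C overnight), then biotin secondary and ABC-peroxidase/DAB, with hematoxylin counterstain.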

[21] = target: T1, Vascular endothelial growth factor receptor 2; conditions: HUVEC, 40 nM

With `Cc1ccc(NC(=O)C2(C(=O)Nc3ccc(Nc4ncc(F)c(-c5cc(F)c6nc(C)n(C(C)C)c6c5)n4)cc3)CC2)cc1` the Activity [1] was “Non-Toxic”, the Activity [2] was “Non-Toxic” and the Tmax [3] was 2 h. The IC50 [4] was 46 nM, the inhibition [5] was 64% and the inhibition [6] was 22%. It also gave an inhibition [7] of 23%, an inhibition [8] of 10% and an inhibition [9] of 34%. For the same compound, the inhibition [10] was 15%, the inhibition [11] was 2% and the inhibition [12] was 2%. The inhibition [13] was 67%, the inhibition [14] was 45% and the inhibition [15] was 46%. The inhibition [16] was 2%, the inhibition [17] was 9% and the inhibition [18] was 57%. The inhibition [19] was 31% and the inhibition [20] was 5%.
With `COc1cc2nccc(Oc3ccc(NC(=O)C4(C(=O)Nc5ccc(F)cc5)CC4)cc3)c2cc1OC` [CABOZANTINIB] the inhibition (SiHa) was “Active” and the inhibition [21] was “Active”.
